The source of these data is ChEMBL document CHEMBL3352302, “Synthesis of new compounds with promising antiviral properties against group A and B Human Rhinoviruses” (Bioorg Med Chem, 2014).

Values after ≈ are worked out from the molar mass of the structure shown. Active and inactive are the calls of the source. No cut-off for these calls is given here.

Data set [1] has as its system rhinovirus B14. The data set can be described thus: Antiviral activity against Human rhinovirus 14 assessed as reduction in virus yield after 24 to 36 hrs by agar plaque assay. In kind it is functional. The conditions noted are these: Rhinovirus B; read-out: ID50 (the source's name). The procedure, abridged:
(§1)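 Virus-yield reduction: infected monolayers given serial dilutions of compound, incubated 24–36 h at 33 °C, 3% CO₂ until cytopathic effect in controls was almost total. Monolayers then frozen and thawed; virus in supernatant titrated by plaque assay (50% plaque reduction in Hep-2 cells). ID₅₀ is the concentration inhibiting plaque formation by 50%, from dose–response curves by linear regression.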

Data set [2] in a line: Protective index, ratio of CD50 for human HeLa cells to ID50 for Human rhinovirus 14. A digest of the protocol: (§2)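 PI = CD₅₀/ID₅₀. For CD₅₀, HeLa (Ohio strain) monolayers in DMEM with 10% fetal calf serum were exposed to a range of compound concentrations at 37 °C, 5% CO₂. Morphology was checked by light microscopy at 24, 48 and 72 h. Viability read by MTT; CD₅₀ = concentration reducing control absorbance by 50%. ID₅₀ came from the plaque-reduction virus-yield assay.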

Another data set relates to rhinovirus A39. The data set can be described thus: Antiviral activity against Human rhinovirus 39 assessed as reduction in virus yield after 24 to 36 hrs by agar plaque assay. In kind it is functional. The conditions noted are these: Rhinovirus A; read-out: ID50 (the source's name). The procedure, abridged:
as §1

A short description of data set [3]: Cytotoxicity against human HeLa cells after 24 to 72 hrs by MTT assay. In kind it is cell-based. The conditions noted are these: read-out: CD50 (the source's name). The procedure, abridged:
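HeLa (Ohio strain) monolayers in DMEM with 1% non-essential amino acids, penicillin/streptomycin and 10% FCS at 37 °C, 5% CO₂, exposed to various compound concentrations. Morphology (rounding, shrinking, detachment) was checked by light microscopy at 24, 48 and 72 h, and viability read by MTT colorimetry. CD₅₀ is the concentration reducing control absorbance by 50%.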
(Formazan colour is commonly taken as a measure of viable cells.)

The nature of data set [4]: Protective index, ratio of CD50 for human HeLa cells to ID50 for Human rhinovirus 39. A digest of the protocol:
as §2

Data set [5] concerns rhinovirus B14. The data set can be described thus: Antiviral activity against Human rhinovirus 14 assessed as reduction in virus yield at 5 ug/ml added 4 to 5 hrs after infection by agar plaque assay. In kind it is functional, organism-based. The procedure, abridged: (§3)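 HRV14 (group A, ATCC; working stocks prepared as cellular lysates in DMEM with 2% heat-inactivated FCS). Compound was added to cells at different times, from h −1 to several hours post infection, and incubated 24–36 h at 33 °C, 3% CO₂ until cytopathic effect in controls was almost total. Monolayers were then freeze-thawed and supernatant virus titrated by plaque assay.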

Data set [6] relates to rhinovirus B14. The data set can be described thus: Antiviral activity against Human rhinovirus 14 assessed as reduction in virus yield at 5 ug/ml added within 3 hrs after infection by agar plaque assay. It is filed as functional, organism-based. A digest of the protocol:
as §3

The subject of data set [7] is rhinovirus B14. The data set can be described thus: Reversible antiviral activity against Human rhinovirus 14 assessed as reduction in virus yield by agar plaque assay. It is filed as functional, organism-based.

Consider `Cc1cc(OCCCOc2ccc3c(c2)OCO3)on1`, for which the IC50 in the data set with rhinovirus B14 [1] stood at 25 µg/mL (≈ 90.2 µM); in the data set on rhinovirus A39, 12 µg/mL (≈ 43.3 µM). For the same molecule, the PI in data set [2] is on record as 2; in data set [4], 4. In data set [3], the CC50 was determined as 50 µg/mL (≈ 180 µM).

For `CC(=O)c1ccc(OCCCOCCc2cc(C)no2)cc1`, the IC50 in the data set on rhinovirus B14 [1] is 25 µg/mL (≈ 82.4 µM); in the data set on rhinovirus A39 it was 6 µg/mL (≈ 19.8 µM). Further, the PI is recorded as 2 in data set [2] and 8 in data set [4]. In addition, the CC50 in data set [3] was found to be 50 µg/mL (≈ 165 µM).

Regarding `CCOC(=O)c1ccc(OCCCOCCc2cc(C)no2)cc1`, the IC50 in the data set on rhinovirus B14 [1] and with rhinovirus A39 was 0.07 µg/mL (≈ 0.21 µM) throughout. Moreover, the PI in data set [2] and in data set [4] was 714 throughout. In data set [3], the CC50 came out at 50 µg/mL (≈ 150 µM).

Consider `CC(=O)c1ccc(OCCCOCc2ccc3c(c2)OCO3)cc1`, for which the IC50 with rhinovirus B14 [1] and in the data set with rhinovirus A39 was 6 µg/mL (≈ 18.3 µM) in each case. In addition, the PI in data set [2] and in data set [4] was 8 throughout. Besides, the CC50 in data set [3] was 50 µg/mL (≈ 152 µM).

For the molecule `Cc1cc(CCOCCCOc2ccc3c(c2)OCO3)on1`, the IC50 in the data set on rhinovirus B14 [1] and with rhinovirus A39 was 50 µg/mL (≈ 164 µM) in each case. For the same molecule, the PI in data set [2] and in data set [4] was 1 in each case. In data set [3], the CC50 stood at 50 µg/mL (≈ 164 µM).

Turning to `CCOc1nc2ccc(OCCCOc3ccc(C#N)cc3)cc2o1`, the IC50 with rhinovirus B14 [1] came out at 25 µg/mL (≈ 73.9 µM); in the data set with rhinovirus A39 it was 1.5 µg/mL (≈ 4.43 µM). Moreover, the figures for the PI in data set [2] and in data set [4] were 2 and 33, respectively. Further, in data set [3], the CC50 is 50 µg/mL (≈ 148 µM).

For `CC(=O)c1ccc(OCCCOc2ccc3c(c2)OCO3)cc1`, the IC50 in the data set with rhinovirus B14 [1] and in the data set on rhinovirus A39 was 25 µg/mL (≈ 79.5 µM) in each case. For the same molecule, the PI in data set [2] and in data set [4] was 1 in each case. Further, the CC50 in data set [3] turned out to be 25 µg/mL (≈ 79.5 µM).

Consider `CCOC(=O)c1ccc(OCCC2CCN(c3ccc(C)nn3)CC2)cc1` [PIRODAVIR], for which the IC50 in the data set on rhinovirus B14 [1] was found to be 0.012 µg/mL (≈ 0.0325 µM); with rhinovirus A39, 0.006 µg/mL (≈ 0.0162 µM). Moreover, the results for the PI in data set [2] and in data set [4] were 258 and 516, respectively. In the data set with rhinovirus B14 [5], the outcome was inactive. Further, the CC50 in data set [3] came out at 3.1 µg/mL (≈ 8.39 µM). The result in the data set on rhinovirus B14 [6] was Active.

For `CCOc1nc2ccc(OCCCOc3ccc(C(C)=O)cc3)cc2o1`, the IC50 came out at 0.5 µg/mL (≈ 1.41 µM) in the data set on rhinovirus B14 [1] and 0.1 µg/mL (≈ 0.281 µM) with rhinovirus A39. In addition, the PI came out at 400 in data set [2] and 2000 in data set [4]. Further, the result with rhinovirus B14 [5] was inactive. The outcome in the data set with rhinovirus B14 [7] and with rhinovirus B14 [6] was Active. For the same molecule, the CC50 in data set [3] was 200 µg/mL (≈ 563 µM).

For the molecule `Fc1ccc(OCCCOc2ccc3c(c2)OCO3)cc1`, the IC50 in the data set with rhinovirus B14 [1] and in the data set on rhinovirus A39 was 25 µg/mL (≈ 86.1 µM) throughout. The PI in data set [2] and in data set [4] was 1 each time. Further, in data set [3], the CC50 stood at 25 µg/mL (≈ 86.1 µM).

As to `CCOc1nc2ccc(OCCCOc3ccc4c(c3)OCO4)cc2o1`, the IC50 in the data set on rhinovirus B14 [1] amounted to 25 µg/mL (≈ 70 µM); in the data set with rhinovirus A39 it was 12 µg/mL (≈ 33.6 µM). In addition, the figures for the PI in data set [2] and in data set [4] were 8 and 16, respectively. The CC50 in data set [3] was determined as 200 µg/mL (≈ 560 µM).
